Data from ChEMBL document CHEMBL4152240, “Synthesis, cytotoxicity and structure-activity relationship of indolizinoquinolinedione derivatives as DNA topoisomerase IB catalytic inhibitors” (2018).
Active and inactive are the calls of the source. The calls are words filed in the database; no cut-off is given here.

Columns and labels:
[1] = molecular target: T1, Topoisomerase I (Bos taurus) (UniProt Q2HPH0); assay: Inhibition of calf thymus TOP1-mediated relaxation of supercoiled pBR322 DNA at 25 uM after 30 mins by agarose gel electrophoresis relative to camptothecin
T1 sequence (whole entry): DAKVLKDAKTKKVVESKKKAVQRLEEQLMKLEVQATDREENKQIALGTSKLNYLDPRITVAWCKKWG
Outline: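 0.5 µg supercoiled pBR322 in buffer (10 mM Tris-HCl pH 7.5, 50 mM KCl, 5 mM MgCl2, BSA, DTT) with 1 unit calf thymus TOP1, with or without compound (0.2-125 µM), 30 min at 37 C. Run on 0.8% agarose/TBE at 4.6 V/cm for 1.5 h, gel red stained. Activity graded in bands (e.g. +++ 81-120%). At least two independent repeats.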

HCT-116 = assay: Cytotoxicity against human HCT116 cells assessed as growth inhibition after 72 hrs by MTT assay; format: functional; settings: HCT-116, 72 h
Outline: (§1)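 Five-dose MTT growth assay, compounds predissolved in DMSO, 72 h exposure at 37 C. Cells kept in RPMI-1640 or DMEM, 37 C, 5% CO2, passage 3-6. MTT (1 mg/mL in PBS) added for 4 h, formazan dissolved in DMSO, OD 570 nm. GI50 (50% growth inhibition) by nonlinear regression. Means ± SD, at least three repeats.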

CCRF-CEM = assay: Cytotoxicity against human CCRF-CEM cells assessed as growth inhibition after 72 hrs by MTT assay; format: functional; outline: as §1
A549 = assay: Cytotoxicity against human A549 cells assessed as growth inhibition after 72 hrs by MTT assay; format: functional; settings: A549, 72 h; outline: as §1
Huh-7 = assay: Cytotoxicity against human HuH7 cells assessed as growth inhibition after 72 hrs by MTT assay; format: functional; settings: Huh-7, 72 h; outline: as §1
DU-145 = assay: Cytotoxicity against human DU145 cells assessed as growth inhibition after 72 hrs by MTT assay; format: functional; settings: DU-145, 72 h; outline: as §1
DNA [2] = assay: Induction of unwinding effect of Escherichia coli relaxed pBR322 DNA at 1 to 9 uM preincubated with DNA for 10 mins followed by excess calf thymus TOP1 addition and measured after 30 mins by agarose gel electrophoresis; format: nucleic-acid assay
Outline: (§2)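 Compound (1, 3, 9 µM) preincubated with pBR322 DNA, supercoiled or relaxed, at room temperature for 10 min. Excess TOP1 then added and incubated 30 min at 37 C. Stopped with SDS/proteinase K. Ethidium bromide (0.3-1.2 mg/L) as positive control. Run on 0.8% agarose in TBE at 4.6 V/cm for 1.5 h, stained with gel red, UV visualized.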

DNA [3] = assay: Induction of unwinding effect of Escherichia coli supercoiled pBR322 DNA at 1 to 9 uM preincubated with DNA for 10 mins followed by excess calf thymus TOP1 addition and measured after 30 mins by agarose gel electrophoresis; format: nucleic-acid assay; outline: as §2

inhibition [1] [%]	Activity (DNA [2])	Activity (DNA [3])	SMILES	GI50 (HCT-116) [nM]	GI50 (CCRF-CEM) [nM]	GI50 (A549) [nM]	GI50 (Huh-7) [nM]	GI50 (DU-145) [nM]
< 40	–	–	O=C1c2cccnc2C(=O)c2c1c(C(=O)OCCCN1CCOCC1)c1c(Cl)cccn21	19100	68600	37500	28400	29100
< 40	–	–	O=C1c2cccnc2C(=O)c2c1c(C(=O)OCCCN1CCOCC1)c1c(F)cccn21	38	490	230	130	250
41 to 80	–	–	CN(C)CCOC(=O)c1c2c(n3cccc(F)c13)C(=O)c1ncccc1C2=O	92	1090	27200	310	690
< 40	–	–	O=C1c2cccnc2C(=O)c2c1c(C(=O)OCCCN1CCCC1)c1c(Cl)cccn21	38200	85300	24500	12200	8320
41 to 80	–	–	CCOC(=O)c1c2c(n3ccc(NC(=O)CCN(C)C)cc13)C(=O)c1ncccc1C2=O	1750	290	19600	1650	2270
41 to 80	–	–	O=C1c2cccnc2C(=O)c2c1c(C(=O)OCCCN1CCCC1)c1c(F)cccn21	29	510	80	110	92
< 40	–	–	O=C1c2cccnc2C(=O)c2c1c(C(=O)OCCN1CCCC1)c1c(Cl)cccn21	10200	48200	5390	2250	1580
< 40	–	–	O=C1c2cccnc2C(=O)c2c1c(C(=O)OCCN1CCOCC1)c1c(F)cccn21	110	1100	130	570	230
41 to 80	–	–	CCOC(=O)c1c2c(n3ccc(NC(=O)CCN4CCCC4)cc13)C(=O)c1ncccc1C2=O	1900	540	29300	1800	700
41 to 80	–	–	CN1CCN(CCCOC(=O)c2c3c(n4cccc(F)c24)C(=O)c2ncccc2C3=O)CC1	44	320	21	42	73
> 121	inactive	inactive	O=C1c2ncccc2C(=O)c2c1c(C(=O)OCCN1CCOCC1)c1ccccn21	11100	70500	4520	14200	1200
41 to 80	–	–	O=C1c2cccnc2C(=O)c2c1c(C(=O)OCCN1CCOCC1)c1c(Cl)cccn21	28600	61300	48600	30300	29500
81 to 120	inactive	inactive	CCOC(=O)c1c2c(n3ccc(NC(=O)CCN4CCCCC4)cc13)C(=O)c1ncccc1C2=O	1430	110	2650	1150	3120
81 to 120	inactive	inactive	O=C1c2cnncc2C(=O)c2c1c(C(=O)OCCN1CCOCC1)c1ccccn21	3430	1350	860	2920	1220
> 121	Active	Active	O=C1c2cccnc2C(=O)c2c1c(C(=O)OCCN1CCCCC1)c1c(Cl)cccn21	310	390	120	170	2520
81 to 120	inactive	inactive	CCOC(=O)c1c2c(n3ccc(NC(=O)CCN4CCOCC4)cc13)C(=O)c1ncccc1C2=O	300	600	9680	340	16400
41 to 80	–	–	O=C1c2nccnc2C(=O)c2c1c(C(=O)OCCN1CCOCC1)c1ccccn21	13200	1610	8520	7330	2550
41 to 80	–	–	CN1CCN(CCOC(=O)c2c3c(n4cccc(F)c24)C(=O)c2ncccc2C3=O)CC1	44	450	52	110	29
81 to 120	inactive	inactive	CCOC(=O)c1c2c(n3ccccc13)C(=O)c1ncccc1C2=O	330	680	160	850	93
41 to 80	–	–	O=C1c2cccnc2C(=O)c2c1c(C(=O)OCCCN1CCCCC1)c1c(Cl)cccn21	5150	5350	890	1320	1730
81 to 120	Active	Active	CN(C)CCCOC(=O)c1c2c(n3cccc(F)c13)C(=O)c1ncccc1C2=O	66	370	18	80	25
